Laboratory results taken from ChEMBL document CHEMBL5724801, “EUbOPEN Chemogenomics Library - Multiplex” (2024).
Where “and” joins values, the source holds several entries; their conditions need not be identical. Equal values may be shown once.

Tested on: HEK-293T
Test: Multiplex assay against HEK293T
Format: toxicity, cell-based
Conditions: human
In short: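 Cells were classed with CellPathfinder machine-learning gating, first as Hoechst high-intensity objects or normal cells, then (normal cells) as healthy, pyknosed or fragmented nuclei, and finally (pyknosed cells) as mitotic or apoptotic. Staining of live cells at seeding used Hoechst33342, BioTracker Green Microtubule Cytoskeleton Dye, MitoTracker Red and Annexin V Alexa Fluor 680, with imaging on a CQ1 microscope at 37°C and 5% CO2 after compound addition. Tubulin, mitochondrial-mass and membrane-permeability phenotypes are per cents of healthy-nucleus cells.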

[1] = 12 h, 1 µM, compound concentration 1 uM
[2] = 12 h, 10 µM, compound concentration 10 uM
[3] = 24 h, 1 µM, compound concentration 1 uM
[4] = 24 h, 10 µM, compound concentration 10 uM
[5] = 48 h, 1 µM, compound concentration 1 uM
[6] = 48 h, 10 µM, compound concentration 10 uM

Compound: COc1cccc2c1c(NS(=O)(=O)c1ccc(Cl)s1)nn2Cc1cccc(CNC(=O)C(C)(C)O)c1
- Population Apoptotic (%) [1]: 31% and 34%
- Population Fragmented Nuclei (%) [1]: 6% and 7%
- Population Healthy Nuclei (%) [1]: 82% and 77%
- Population Hoechst High Intensity Objects (%) [1]: 6% and 10%
- Population Membrane Permeable-Phenotype (%) [1]: 0%
- Population Mitochondria Different-Phenotype (%) [1]: 39% and 52%
- Population Mitotic Cells (%) [1]: 68% and 65%
- Population Normal (%) [1]: 93% and 89%
- Population Pyknosed Nuclei (%) [1]: 10% and 15%
- Population Tubulin-Different-Phenotype (%) [1]: 26% and 23%
- Total Cell Count [1]: 469 and 315
- Population Apoptotic (%) [2]: 42% and 35%
- Population Fragmented Nuclei (%) [2]: 6% and 5%
- Population Healthy Nuclei (%) [2]: 80% and 78%
- Population Hoechst High Intensity Objects (%) [2]: 7% and 11%
- Population Membrane Permeable-Phenotype (%) [2]: 0%
- Population Mitochondria Different-Phenotype (%) [2]: 51% and 69%
- Population Mitotic Cells (%) [2]: 57% and 65%
- Population Normal (%) [2]: 92% and 88%
- Population Pyknosed Nuclei (%) [2]: 12% and 16%
- Population Tubulin-Different-Phenotype (%) [2]: 38% and 33%
- Total Cell Count [2]: 356 and 280
- Population Apoptotic (%) [3]: 26% and 44%
- Population Fragmented Nuclei (%) [3]: 7% and 6%
- Population Healthy Nuclei (%) [3]: 81% and 84%
- Population Hoechst High Intensity Objects (%) [3]: 2% and 7%
- Population Membrane Permeable-Phenotype (%) [3]: 0%
- Population Mitochondria Different-Phenotype (%) [3]: 22% and 37%
- Population Mitotic Cells (%) [3]: 73% and 55%
- Population Normal (%) [3]: 97% and 92%
- Population Pyknosed Nuclei (%) [3]: 11% and 8%
- Population Tubulin-Different-Phenotype (%) [3]: 17% and 15%
- Total Cell Count [3]: 617 and 357
- Population Apoptotic (%) [4]: 40%
- Population Fragmented Nuclei (%) [4]: 10% and 9%
- Population Healthy Nuclei (%) [4]: 73% and 77%
- Population Hoechst High Intensity Objects (%) [4]: 5%
- Population Membrane Permeable-Phenotype (%) [4]: 0%
- Population Mitochondria Different-Phenotype (%) [4]: 34% and 46%
- Population Mitotic Cells (%) [4]: 60%
- Population Normal (%) [4]: 94%
- Population Pyknosed Nuclei (%) [4]: 16% and 12%
- Population Tubulin-Different-Phenotype (%) [4]: 23% and 22%
- Total Cell Count [4]: 462 and 384
- Population Apoptotic (%) [5]: 16% and 28%
- Population Fragmented Nuclei (%) [5]: 10% and 11%
- Population Healthy Nuclei (%) [5]: 83%
- Population Hoechst High Intensity Objects (%) [5]: 2%
- Population Membrane Permeable-Phenotype (%) [5]: 0% and 2%
- Population Mitochondria Different-Phenotype (%) [5]: 18% and 21%
- Population Mitotic Cells (%) [5]: 83% and 71%
- Population Normal (%) [5]: 97%
- Population Pyknosed Nuclei (%) [5]: 6% and 4%
- Population Tubulin-Different-Phenotype (%) [5]: 11% and 10%
- Total Cell Count [5]: 1062 and 591
- Population Apoptotic (%) [6]: 26% and 35%
- Population Fragmented Nuclei (%) [6]: 16% and 8%
- Population Healthy Nuclei (%) [6]: 72% and 83%
- Population Hoechst High Intensity Objects (%) [6]: 4%
- Population Membrane Permeable-Phenotype (%) [6]: 0%
- Population Mitochondria Different-Phenotype (%) [6]: 25% and 27%
- Population Mitotic Cells (%) [6]: 73% and 65%
- Population Normal (%) [6]: 95%
- Population Pyknosed Nuclei (%) [6]: 10% and 7%
- Population Tubulin-Different-Phenotype (%) [6]: 16% and 12%
- Total Cell Count [6]: 646 and 550

Compound: CCOc1c2c(c(OCC)c3ncccc13)CN(c1ccc(CS(=O)(=O)NC(=O)Cc3ccccc3OC)cc1C)C2=O
- Population Apoptotic (%) [1]: 33% and 35%
- Population Fragmented Nuclei (%) [1]: 3% and 5%
- Population Healthy Nuclei (%) [1]: 81% and 82%
- Population Hoechst High Intensity Objects (%) [1]: 6% and 5%
- Population Membrane Permeable-Phenotype (%) [1]: 0%
- Population Mitochondria Different-Phenotype (%) [1]: 43% and 54%
- Population Mitotic Cells (%) [1]: 66% and 64%
- Population Normal (%) [1]: 93% and 94%
- Population Pyknosed Nuclei (%) [1]: 14% and 12%
- Population Tubulin-Different-Phenotype (%) [1]: 31% and 16%
- Total Cell Count [1]: 356 and 355
- Population Apoptotic (%) [2]: 45% and 53%
- Population Fragmented Nuclei (%) [2]: 9% and 7%
- Population Healthy Nuclei (%) [2]: 78% and 76%
- Population Hoechst High Intensity Objects (%) [2]: 4% and 9%
- Population Membrane Permeable-Phenotype (%) [2]: 0%
- Population Mitochondria Different-Phenotype (%) [2]: 49% and 72%
- Population Mitotic Cells (%) [2]: 54% and 46%
- Population Normal (%) [2]: 95% and 90%
- Population Pyknosed Nuclei (%) [2]: 12% and 16%
- Population Tubulin-Different-Phenotype (%) [2]: 34% and 29%
- Total Cell Count [2]: 367 and 362
- Population Apoptotic (%) [3]: 35% and 27%
- Population Fragmented Nuclei (%) [3]: 11% and 5%
- Population Healthy Nuclei (%) [3]: 73% and 85%
- Population Hoechst High Intensity Objects (%) [3]: 5% and 3%
- Population Membrane Permeable-Phenotype (%) [3]: 0%
- Population Mitochondria Different-Phenotype (%) [3]: 28% and 27%
- Population Mitotic Cells (%) [3]: 64% and 72%
- Population Normal (%) [3]: 94% and 96%
- Population Pyknosed Nuclei (%) [3]: 14% and 8%
- Population Tubulin-Different-Phenotype (%) [3]: 20% and 10%
- Total Cell Count [3]: 462 and 473
- Population Apoptotic (%) [4]: 18% and 32%
- Population Fragmented Nuclei (%) [4]: 10% and 8%
- Population Healthy Nuclei (%) [4]: 75% and 82%
- Population Hoechst High Intensity Objects (%) [4]: 4% and 8%
- Population Membrane Permeable-Phenotype (%) [4]: 0% and 1%
- Population Mitochondria Different-Phenotype (%) [4]: 36% and 49%
- Population Mitotic Cells (%) [4]: 81% and 67%
- Population Normal (%) [4]: 95% and 91%
- Population Pyknosed Nuclei (%) [4]: 14% and 9%
- Population Tubulin-Different-Phenotype (%) [4]: 28% and 17%
- Total Cell Count [4]: 446 and 481
- Population Apoptotic (%) [5]: 29% and 33%
- Population Fragmented Nuclei (%) [5]: 13% and 11%
- Population Healthy Nuclei (%) [5]: 79% and 83%
- Population Hoechst High Intensity Objects (%) [5]: 3% and 1%
- Population Membrane Permeable-Phenotype (%) [5]: 0%
- Population Mitochondria Different-Phenotype (%) [5]: 20% and 14%
- Population Mitotic Cells (%) [5]: 70% and 66%
- Population Normal (%) [5]: 96% and 98%
- Population Pyknosed Nuclei (%) [5]: 6% and 5%
- Population Tubulin-Different-Phenotype (%) [5]: 13% and 7%
- Total Cell Count [5]: 822 and 770
- Population Apoptotic (%) [6]: 41% and 33%
- Population Fragmented Nuclei (%) [6]: 13% and 12%
- Population Healthy Nuclei (%) [6]: 78% and 81%
- Population Hoechst High Intensity Objects (%) [6]: 4% and 3%
- Population Membrane Permeable-Phenotype (%) [6]: 1% and 0%
- Population Mitochondria Different-Phenotype (%) [6]: 32% and 22%
- Population Mitotic Cells (%) [6]: 58% and 66%
- Population Normal (%) [6]: 95% and 96%
- Population Pyknosed Nuclei (%) [6]: 8% and 6%
- Population Tubulin-Different-Phenotype (%) [6]: 16% and 11%
- Total Cell Count [6]: 631 and 724
